Measured values from ChEMBL document CHEMBL3588829, “Dehydro-β-proline Containing α4β1 Integrin Antagonists: Stereochemical Recognition in Ligand-Receptor Interplay” (ACS Med Chem Lett, 2015).

Legend:
Integrin alpha-4/beta-1 [1] = biological target: T1, Integrin alpha-4/beta-1 (Homo sapiens, UniProt P05556+P13612); test: Inhibition of human alpha4beta1 integrin expressed in human Jurkat cells assessed as inhibition of cell adhesion to VCAM-1; assay type: cell-based
In short: (§1)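 Cell adhesion inhibition assay, run on Jurkat with VCAM-1, RPMI8866, K562 or SK-MEL-24 cells. Each experiment was run in quadruplicate and repeated at least three times.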

Integrin alpha-5/beta-1 = Integrin alpha-5/beta-1 (Homo sapiens, UniProt P05556+P08648); test: Inhibition of human alpha5beta1 integrin expressed in human K-562 cells assessed as inhibition of cell adhesion to fibronectin; assay type: cell-based, K562; in short: as §1
Chain of Integrin alpha-5/beta-1 (P05556 21-798 limits assumed): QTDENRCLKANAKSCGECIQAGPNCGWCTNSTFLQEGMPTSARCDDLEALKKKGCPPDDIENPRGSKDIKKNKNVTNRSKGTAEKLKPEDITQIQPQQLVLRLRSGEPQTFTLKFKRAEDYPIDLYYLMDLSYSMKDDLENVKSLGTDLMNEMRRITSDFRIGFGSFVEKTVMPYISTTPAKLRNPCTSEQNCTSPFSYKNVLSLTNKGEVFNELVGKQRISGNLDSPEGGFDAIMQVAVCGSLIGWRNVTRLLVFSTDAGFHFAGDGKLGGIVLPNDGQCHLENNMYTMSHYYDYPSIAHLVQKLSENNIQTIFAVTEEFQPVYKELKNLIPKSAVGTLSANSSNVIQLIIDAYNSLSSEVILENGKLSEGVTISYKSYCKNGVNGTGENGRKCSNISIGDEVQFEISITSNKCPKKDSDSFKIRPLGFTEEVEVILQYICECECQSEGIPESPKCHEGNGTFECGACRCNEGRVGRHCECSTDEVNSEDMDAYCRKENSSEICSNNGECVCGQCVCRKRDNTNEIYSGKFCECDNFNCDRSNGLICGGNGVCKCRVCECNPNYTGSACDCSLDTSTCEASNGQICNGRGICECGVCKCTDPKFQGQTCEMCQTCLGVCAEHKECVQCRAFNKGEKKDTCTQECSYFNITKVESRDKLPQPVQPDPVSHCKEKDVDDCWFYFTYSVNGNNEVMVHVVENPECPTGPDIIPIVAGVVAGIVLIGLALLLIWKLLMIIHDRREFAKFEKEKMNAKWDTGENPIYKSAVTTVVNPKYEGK
Chain of Integrin alpha-5/beta-1 (P08648 42-894 limits assumed): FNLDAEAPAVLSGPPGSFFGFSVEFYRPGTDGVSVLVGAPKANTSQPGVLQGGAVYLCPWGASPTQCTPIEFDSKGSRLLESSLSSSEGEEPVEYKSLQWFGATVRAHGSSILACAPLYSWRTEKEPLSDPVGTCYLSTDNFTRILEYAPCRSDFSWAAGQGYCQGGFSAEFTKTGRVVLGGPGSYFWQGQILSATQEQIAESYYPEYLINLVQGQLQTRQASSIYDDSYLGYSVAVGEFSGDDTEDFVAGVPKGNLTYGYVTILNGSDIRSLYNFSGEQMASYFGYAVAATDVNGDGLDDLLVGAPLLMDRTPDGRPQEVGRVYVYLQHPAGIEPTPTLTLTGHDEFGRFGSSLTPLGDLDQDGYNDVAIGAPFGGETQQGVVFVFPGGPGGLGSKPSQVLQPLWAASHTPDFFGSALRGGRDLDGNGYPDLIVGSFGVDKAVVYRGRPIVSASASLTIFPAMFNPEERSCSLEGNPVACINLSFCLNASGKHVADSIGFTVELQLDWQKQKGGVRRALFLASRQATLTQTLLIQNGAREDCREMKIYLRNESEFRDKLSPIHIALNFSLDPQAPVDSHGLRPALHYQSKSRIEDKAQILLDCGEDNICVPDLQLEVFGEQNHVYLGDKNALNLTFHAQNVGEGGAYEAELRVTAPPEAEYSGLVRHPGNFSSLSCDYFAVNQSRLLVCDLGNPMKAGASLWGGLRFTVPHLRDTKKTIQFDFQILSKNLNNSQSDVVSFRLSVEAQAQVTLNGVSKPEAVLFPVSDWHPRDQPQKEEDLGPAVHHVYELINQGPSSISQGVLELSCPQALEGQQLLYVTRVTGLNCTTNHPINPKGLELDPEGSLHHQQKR
Chain of Integrin alpha-5/beta-1 (P08648 895-1049 limits assumed): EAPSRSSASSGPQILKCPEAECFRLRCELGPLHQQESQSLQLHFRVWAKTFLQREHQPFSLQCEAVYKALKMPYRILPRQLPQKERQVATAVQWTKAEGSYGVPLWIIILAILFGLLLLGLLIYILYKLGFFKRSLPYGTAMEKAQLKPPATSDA

[2] = Inhibition of human […] integrin expressed in human Jurkat cells assessed as inhibition of cell adhesion to ICAM1; assay type: cell-based
Integrin alpha-4/beta-7 = biological target: T2, Integrin alpha-4/beta-7 (Homo sapiens, UniProt P13612+P26010); test: Inhibition of human alpha4beta7 integrin expressed in human RPMI8866 cells assessed as inhibition of cell adhesion to MadCam1; assay type: cell-based; in short: as §1
T2 sequence (P13612 whole entry): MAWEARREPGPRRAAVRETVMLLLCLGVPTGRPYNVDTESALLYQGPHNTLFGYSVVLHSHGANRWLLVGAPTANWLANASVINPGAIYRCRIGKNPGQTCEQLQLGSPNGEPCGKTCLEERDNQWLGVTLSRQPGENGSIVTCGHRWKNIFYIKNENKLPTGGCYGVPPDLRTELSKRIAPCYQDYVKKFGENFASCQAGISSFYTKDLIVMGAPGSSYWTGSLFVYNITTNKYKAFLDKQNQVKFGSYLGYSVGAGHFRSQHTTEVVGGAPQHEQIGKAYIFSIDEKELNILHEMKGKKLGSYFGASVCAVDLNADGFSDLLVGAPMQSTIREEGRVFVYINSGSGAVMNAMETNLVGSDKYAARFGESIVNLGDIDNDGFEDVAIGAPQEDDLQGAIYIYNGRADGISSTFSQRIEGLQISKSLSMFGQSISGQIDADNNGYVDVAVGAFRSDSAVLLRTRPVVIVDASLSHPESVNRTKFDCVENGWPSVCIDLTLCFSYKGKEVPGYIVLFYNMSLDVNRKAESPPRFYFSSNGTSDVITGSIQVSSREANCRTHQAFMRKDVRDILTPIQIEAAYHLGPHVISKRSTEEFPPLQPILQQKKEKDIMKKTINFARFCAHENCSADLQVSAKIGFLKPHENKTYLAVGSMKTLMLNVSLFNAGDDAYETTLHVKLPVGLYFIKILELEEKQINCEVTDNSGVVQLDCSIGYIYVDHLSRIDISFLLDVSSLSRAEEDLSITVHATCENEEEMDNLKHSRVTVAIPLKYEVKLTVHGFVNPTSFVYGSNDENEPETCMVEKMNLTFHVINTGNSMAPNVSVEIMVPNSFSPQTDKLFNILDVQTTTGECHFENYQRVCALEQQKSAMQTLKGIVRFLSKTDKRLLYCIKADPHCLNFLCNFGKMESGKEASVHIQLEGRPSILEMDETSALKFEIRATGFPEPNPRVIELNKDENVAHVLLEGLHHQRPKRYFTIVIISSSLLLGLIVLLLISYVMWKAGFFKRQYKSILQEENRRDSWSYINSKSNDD
T2 sequence (P26010 whole entry): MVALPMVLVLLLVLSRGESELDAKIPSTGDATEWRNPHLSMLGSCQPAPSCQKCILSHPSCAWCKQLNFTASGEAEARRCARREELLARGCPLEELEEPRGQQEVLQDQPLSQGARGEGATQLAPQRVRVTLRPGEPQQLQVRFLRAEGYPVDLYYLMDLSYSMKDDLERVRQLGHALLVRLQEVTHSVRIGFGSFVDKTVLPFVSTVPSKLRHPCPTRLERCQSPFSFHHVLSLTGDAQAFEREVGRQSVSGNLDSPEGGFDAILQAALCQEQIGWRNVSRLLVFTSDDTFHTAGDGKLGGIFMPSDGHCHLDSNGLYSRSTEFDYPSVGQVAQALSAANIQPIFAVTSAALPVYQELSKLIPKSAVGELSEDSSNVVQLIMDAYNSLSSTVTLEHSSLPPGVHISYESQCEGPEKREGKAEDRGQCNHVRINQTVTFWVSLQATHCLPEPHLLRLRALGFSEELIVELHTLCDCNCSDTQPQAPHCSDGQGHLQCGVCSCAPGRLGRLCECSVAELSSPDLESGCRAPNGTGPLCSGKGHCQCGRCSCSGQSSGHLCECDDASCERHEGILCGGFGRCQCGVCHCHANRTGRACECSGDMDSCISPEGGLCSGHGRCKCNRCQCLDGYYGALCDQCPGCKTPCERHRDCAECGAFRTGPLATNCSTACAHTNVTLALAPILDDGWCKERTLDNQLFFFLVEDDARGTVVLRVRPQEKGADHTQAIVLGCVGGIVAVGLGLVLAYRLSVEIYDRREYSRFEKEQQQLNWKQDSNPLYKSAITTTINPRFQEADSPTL

Integrin alpha-4/beta-1 [3] = biological target: T1, Integrin alpha-4/beta-1; test: Antagonist activity at human alpha4beta1integrin in human Jurkat cells assessed as reduction of VCAM-1-induced ERK1/2 phosphorylation after 60 mins by Western blot analysis; assay type: cell-based
In short: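 Jurkat cells were serum-starved for 16 h in RPMI-1640 with 1% FBS, then preincubated with compound in suspension for 60 min. They were then kept in suspension or plated on VCAM-1-coated wells, with poly-L-lysine as the nonspecific substrate. After 60 min the cells were lysed and Western blotted for pERK1/2 and total ERK1/2. Densitometry normalized pERK1/2 to tERK1/2 (mean ± SEM, n = 6). IC50 came from a separate concentration series.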

Integrin alpha-V/beta-3 = Integrin alpha-V/beta-3 (Homo sapiens, UniProt P05106+P06756); test: Inhibition of human alphaVbeta3 integrin expressed in human SK-MEL-24 cells assessed as inhibition of cell adhesion to fibronectin
Chain of Integrin alpha-V/beta-3 (P05106 27-788 limits assumed): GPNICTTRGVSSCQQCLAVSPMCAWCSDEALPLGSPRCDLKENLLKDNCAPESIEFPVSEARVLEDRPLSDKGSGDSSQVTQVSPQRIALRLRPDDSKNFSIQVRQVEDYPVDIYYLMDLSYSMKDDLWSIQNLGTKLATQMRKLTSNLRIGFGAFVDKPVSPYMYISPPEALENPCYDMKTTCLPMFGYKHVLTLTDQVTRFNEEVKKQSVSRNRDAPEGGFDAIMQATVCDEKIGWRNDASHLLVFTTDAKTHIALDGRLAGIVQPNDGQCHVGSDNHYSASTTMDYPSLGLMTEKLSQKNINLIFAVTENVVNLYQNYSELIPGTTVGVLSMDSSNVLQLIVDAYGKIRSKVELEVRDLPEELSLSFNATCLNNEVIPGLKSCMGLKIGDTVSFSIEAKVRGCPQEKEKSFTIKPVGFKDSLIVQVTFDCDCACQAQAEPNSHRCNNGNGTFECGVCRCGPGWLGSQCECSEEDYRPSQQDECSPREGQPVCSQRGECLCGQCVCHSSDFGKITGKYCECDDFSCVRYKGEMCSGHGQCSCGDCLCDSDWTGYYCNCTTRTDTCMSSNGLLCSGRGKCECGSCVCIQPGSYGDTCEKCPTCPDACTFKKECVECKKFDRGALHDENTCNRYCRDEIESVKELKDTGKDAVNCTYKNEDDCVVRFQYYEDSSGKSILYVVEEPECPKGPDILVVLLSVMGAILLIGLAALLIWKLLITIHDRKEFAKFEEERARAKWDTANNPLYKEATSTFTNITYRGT
Chain of Integrin alpha-V/beta-3 (P06756 31-889 limits assumed): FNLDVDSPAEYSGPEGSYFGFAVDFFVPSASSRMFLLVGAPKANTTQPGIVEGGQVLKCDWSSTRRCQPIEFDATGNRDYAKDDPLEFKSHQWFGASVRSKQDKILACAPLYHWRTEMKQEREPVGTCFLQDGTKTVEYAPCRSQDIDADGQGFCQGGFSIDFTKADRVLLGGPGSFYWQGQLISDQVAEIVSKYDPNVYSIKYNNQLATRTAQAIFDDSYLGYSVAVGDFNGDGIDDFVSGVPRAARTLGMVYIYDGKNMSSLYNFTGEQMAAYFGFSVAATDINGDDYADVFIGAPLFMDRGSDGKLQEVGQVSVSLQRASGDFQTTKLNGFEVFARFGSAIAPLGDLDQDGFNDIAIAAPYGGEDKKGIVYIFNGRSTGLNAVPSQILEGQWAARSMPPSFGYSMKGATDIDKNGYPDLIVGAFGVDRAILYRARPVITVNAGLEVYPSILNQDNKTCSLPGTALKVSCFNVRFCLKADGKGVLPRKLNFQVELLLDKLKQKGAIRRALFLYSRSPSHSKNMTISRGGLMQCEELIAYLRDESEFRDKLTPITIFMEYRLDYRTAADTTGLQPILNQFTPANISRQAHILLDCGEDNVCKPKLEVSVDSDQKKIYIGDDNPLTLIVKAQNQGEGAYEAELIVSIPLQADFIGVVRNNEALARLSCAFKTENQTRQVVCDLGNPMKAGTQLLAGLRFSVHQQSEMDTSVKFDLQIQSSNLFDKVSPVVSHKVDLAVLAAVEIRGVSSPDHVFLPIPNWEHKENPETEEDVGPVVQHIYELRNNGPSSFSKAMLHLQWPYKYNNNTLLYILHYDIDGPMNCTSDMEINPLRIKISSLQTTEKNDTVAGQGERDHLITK
Chain of Integrin alpha-V/beta-3 (P06756 891-1048 limits assumed): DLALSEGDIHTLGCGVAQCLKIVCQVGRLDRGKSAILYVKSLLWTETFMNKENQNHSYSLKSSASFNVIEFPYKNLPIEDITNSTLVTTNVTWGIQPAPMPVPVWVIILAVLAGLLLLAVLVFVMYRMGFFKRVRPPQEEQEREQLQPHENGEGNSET

T1 sequence (P05556 whole entry, one chain of several): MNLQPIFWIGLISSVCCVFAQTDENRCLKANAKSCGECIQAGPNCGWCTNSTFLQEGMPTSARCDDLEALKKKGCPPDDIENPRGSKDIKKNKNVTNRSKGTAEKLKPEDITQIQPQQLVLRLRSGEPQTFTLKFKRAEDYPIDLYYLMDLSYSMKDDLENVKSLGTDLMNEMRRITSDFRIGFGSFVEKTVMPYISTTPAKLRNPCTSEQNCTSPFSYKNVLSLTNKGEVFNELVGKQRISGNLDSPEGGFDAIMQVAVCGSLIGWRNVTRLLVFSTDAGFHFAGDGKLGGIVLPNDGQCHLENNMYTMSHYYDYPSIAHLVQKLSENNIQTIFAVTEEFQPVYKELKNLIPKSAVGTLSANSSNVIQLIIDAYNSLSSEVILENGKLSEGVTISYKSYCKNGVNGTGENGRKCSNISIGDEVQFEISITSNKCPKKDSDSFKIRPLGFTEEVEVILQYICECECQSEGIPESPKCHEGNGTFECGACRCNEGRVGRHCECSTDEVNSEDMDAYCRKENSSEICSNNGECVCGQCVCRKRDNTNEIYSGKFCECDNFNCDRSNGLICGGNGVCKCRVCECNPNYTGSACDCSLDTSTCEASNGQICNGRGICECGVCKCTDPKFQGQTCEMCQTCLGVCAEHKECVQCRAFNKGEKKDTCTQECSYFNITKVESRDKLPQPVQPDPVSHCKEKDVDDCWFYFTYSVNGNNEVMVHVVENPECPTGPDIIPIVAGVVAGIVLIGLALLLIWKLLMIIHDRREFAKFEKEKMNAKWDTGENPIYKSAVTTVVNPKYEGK

Row | Compound | IC50 (Integrin alpha-4/beta-1 [1]) [nM] | IC50 (Integrin alpha-5/beta-1) [nM] | IC50 [2] [nM] | IC50 (Integrin alpha-4/beta-7) [nM] | IC50 (Integrin alpha-4/beta-1 [3]) [nM] | IC50 (Integrin alpha-V/beta-3) [nM]
1 | Cc1ccccc1NC(=O)Nc1ccc(CNC(=O)C2=CCN(C(=O)CC(=O)O)[C@H]2C(C)C)cc1 | > 1000 |  |  |  |  | 
2 | Cc1ccccc1NC(=O)Nc1ccc(CNC(=O)C2=CCN(C(=O)CC(=O)O)[C@H]2C2CCCCC2)cc1 | > 1000 |  |  |  |  | 
3 | Cc1ccccc1NC(=O)Nc1ccc(CNC(=O)C2=CCN(C(=O)CC(=O)O)[C@@H]2C2CCCCC2)cc1 | 62 | > 1000 | > 1000 | 343 | 131 | > 1000

Continued, values first:

Row | IC50 (Integrin alpha-4/beta-1 [1]) [nM] | IC50 (Integrin alpha-5/beta-1) [nM] | IC50 [2] [nM] | IC50 (Integrin alpha-4/beta-7) [nM] | IC50 (Integrin alpha-4/beta-1 [3]) [nM] | IC50 (Integrin alpha-V/beta-3) [nM] | Compound
4 | 110 |  |  |  |  |  | Cc1ccccc1NC(=O)N1CC=C(C(=O)NCc2ccc(NC(=O)CC(=O)O)cc2)[C@@H]1C(C)C
5 | 250 |  |  |  |  |  | Cc1ccccc1NC(=O)N1CC=C(C(=O)NCc2ccc(NC(=O)CC(=O)O)cc2)[C@H]1C(C)C
6 | 10 | > 1000 | > 1000 | 270 | 10 | > 1000 | Cc1ccccc1NC(=O)Nc1ccc(CNC(=O)C2=CCN(C(=O)CC(=O)O)[C@@H]2C(C)C)cc1
